# Experimental data collected from several papers.
# Lines come from different studies, so protocols differ.
# Target: Interferon-induced, double-stranded RNA-activated protein kinase (EIF2AK2, Homo sapiens, UniProt P19525)
SMILES,assay,system,setting,quantity,value
Cc1nc(N2CC[C@@H](O)C2)ncc1-c1cc(C(F)(F)F)cc2[nH]ncc12,"binding, competition with immobilised ligand",,1 µM,remaining binding,100%
CN1CC(Oc2cnc(C#N)cc2-c2ccn3nc(NC(=O)C4CC4)cc3c2)C1,"enzyme activity, inhibitor",,1 µM,inhibition,14%
Cc1cc(NC(=O)c2cccc3cc(-c4cccc5[nH]nc(N)c45)ccc23)ccc1F,"enzyme activity, inhibitor",,0.1 µM,activity vs control,106%
CCCCNc1ncc2c(-c3ccc(F)cc3)nn(C[C@H]3CC[C@H](N)CC3)c2n1,"target engagement in cells, inhibitor, chemoproteomics",,20 mM,inhibition,8.5%
CC(C)CC(=O)N1CCc2nc(-c3ccc(Br)cc3)nc(N(C)Cc3ccccc3)c2C1,"cell-free assay, competition with immobilised ligand",,0.1 µM,remaining binding,100%
Cc1ccc(C(=O)Nc2ccc(CN3CCN(C)CC3)c(C(F)(F)F)c2)cc1C#Cc1cnc2cccnn12,"enzyme activity, inhibitor",,23.5 nM,remaining activity,100%
CNc1cc(Oc2cc(C(=O)Nc3cc(N4CCN(C)CC4)cc(C(F)(F)F)c3)ccc2C)ncn1,"target engagement in cells, inhibitor, chemoproteomics",Huh-7,1 µM,inhibition,-13%
Cc1ccc(NC(=O)c2ccc(C)c(C(F)(F)F)c2)cc1C#Cc1nn(C2CCC(O)CC2)c2ncnc(N)c12 (centres unmarked),cell-free assay,,10 µM,remaining signal,75%
Cc1ccc(C(=O)NCc2ccsc2)cc1C#Cc1cn(C(C)C)c2ncnc(N)c12,"enzyme activity, inhibitor",,1 µM,activity vs control,97%
CC/C(=N\NC(=O)NCc1cccc(O)c1)c1ccc(O)c(C)c1O,"enzyme activity, inhibitor",,0.1 µM,inhibition,8.7%
c1ccc(CNc2nc(N3CCOc4ccccc43)nc3c2CCCC3)cc1,"target engagement in cells, inhibitor, chemoproteomics",,20 mM,inhibition,-5.4%
Nc1ncnc2occ(-c3ccc(NC(=O)Nc4cc(C(F)(F)F)ccc4F)cc3)c12,"cell-free assay, inhibitor",,20 µM,remaining signal,54%
CC(C)(C)c1nc(-c2cccc(NS(=O)(=O)c3c(F)cccc3F)c2F)c(-c2ccnc(N)n2)s1,"enzyme activity, inhibitor, radiometric",,1 µM,remaining activity,95%
Cc1cnc(NC2CCOCC2)nc1-n1cnc(C(=O)NC(CN)c2cc(F)cc(Cl)c2)c1 (centres unmarked),"enzyme activity, inhibitor, radiometric",,1 µM,remaining activity,39%
N#Cc1ccc(Nc2ccc3[nH]c(=O)[nH]c3c2)c(Cl)c1,"cell-free assay, competition with immobilised ligand",,1 µM,remaining binding,57%
C[C@H]1CCN(c2nccc(-c3cnn4ncccc34)n2)C1,binding,,1 µM,remaining binding,100%
CC(C)(C)c1nc2c(s1)c1nc(N)ncc1c1ccc(NS(=O)(=O)c3c(F)cccc3F)c(F)c12,"enzyme activity, inhibitor, radiometric",,1 µM,remaining activity,93%
